# Several values for one entry are separate records, joined by “and”; a condition that tells them apart may be missing. Equal entries are not always repeated.
# Tests used:
# Assay type in all cases: toxicity, cell-based
# [1] = system: Fibroblast; test: Incucyte cell viability with human fibroblast; settings: 10 µM, compound concentration 10 uM; further: filed as whole numbers so only -1 and 0 and 1 occur
# [2] = system: U2OS; test: Multiplex assay against U2OS; settings: human, 10 µM, compound concentration 10 uM
# Method in brief: (§1)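 With compound added, live cells were imaged on a CQ1 microscope at 37°C and 5% CO2; staining with Hoechst33342, BioTracker Green Microtubule Cytoskeleton Dye, MitoTracker Red and Annexin V Alexa Fluor 680 had been done at seeding. The CellPathfinder machine-learning gating scheme split cells into Hoechst high-intensity objects or normal cells, normal cells into healthy, pyknosed or fragmented nuclei, and pyknosed cells into mitotic or apoptotic. The tubulin, mitochondrial-mass and membrane-permeability phenotypes are per cents of healthy-nucleus cells.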
# [3] = system: HEK-293T; test: Incucyte cell viability with HEK293T; settings: human, 10 µM, compound concentration 10 uM; further: filed as whole numbers so only -1 and 0 and 1 occur
# [4] = system: Fibroblast; test: Multiplex assay against human fibroblast; settings: 10 µM, compound concentration 10 uM; method in brief: as §1
# [5] = 6 h, replicate number 1, timepoint 6 hours
# [6] = 12 h, replicate number 1, timepoint 12 hours
# [7] = 18 h, replicate number 1, timepoint 18 hours
# [8] = 24 h, replicate number 1, timepoint 24 hours
smiles,measurement,setting,value
CCn1c(=O)c(-c2ccc(Cl)cc2Cl)cc2cnc(Nc3ccc(N4CCNCC4)c(F)c3)nc21,Growth Rate,"[1]; 0 h, replicate number 1, timepoint 0 hours",0
same,Growth Rate,[1]; [5],0
same,Growth Rate,[1]; [6],0
same,Growth Rate,[1]; [7],0
same,Growth Rate,[1]; [8],0
same,Population Apoptotic (%),"[2]; 12 h, replicate 1",97% and 89% and 38%
same,Population Normal (%),"[2]; 12 h, replicate 1",31% and 45% and 92%
same,Total Cell Count,"[2]; 12 h, replicate 1",204 and 465 and 202
same,Population Apoptotic (%),"[2]; 12 h, replicate 2",100% and 88% and 46%
same,Population Fragmented Nuclei (%),"[2]; 12 h, replicate 2",44% and 21% and 19%
same,Population Membrane Permeable-Phenotype (%),"[2]; 12 h, replicate 2",71% and 78%
same,Population Normal (%),"[2]; 12 h, replicate 2",50% and 40% and 80%
same,Total Cell Count,"[2]; 12 h, replicate 2",206 and 130 and 83
same,Population Apoptotic (%),"[2]; 24 h, replicate 1",87% and 91% and 60%
same,Population Fragmented Nuclei (%),"[2]; 24 h, replicate 1",22% and 8%
same,Population Normal (%),"[2]; 24 h, replicate 1",40% and 34% and 89%
same,Population Pyknosed Nuclei (%),"[2]; 24 h, replicate 1",50% and 40% and 25%
same,Total Cell Count,"[2]; 24 h, replicate 1",436 and 206 and 232
same,Population Apoptotic (%),"[2]; 24 h, replicate 2",100% and 53%
same,Population Fragmented Nuclei (%),"[2]; 24 h, replicate 2",41% and 39%
same,Population Healthy Nuclei (%),"[2]; 24 h, replicate 2",31% and 45% and 50%
same,Population Pyknosed Nuclei (%),"[2]; 24 h, replicate 2",26% and 15% and 27%
same,Population Tubulin-Different-Phenotype (%),"[2]; 24 h, replicate 2",84% and 86% and 29%
same,Total Cell Count,"[2]; 24 h, replicate 2",225 and 118 and 97
same,Population Apoptotic (%),"[2]; 48 h, replicate 1",90%
same,Population Fragmented Nuclei (%),"[2]; 48 h, replicate 1",48%
same,Population Healthy Nuclei (%),"[2]; 48 h, replicate 1",10%
same,Population Hoechst High Intensity Objects (%),"[2]; 48 h, replicate 1",59%
same,Population Membrane Permeable-Phenotype (%),"[2]; 48 h, replicate 1",75%
same,Population Mitochondria Different-Phenotype (%),"[2]; 48 h, replicate 1",62%
same,Population Mitotic Cells (%),"[2]; 48 h, replicate 1",9%
same,Population Normal (%),"[2]; 48 h, replicate 1",40%
same,Population Pyknosed Nuclei (%),"[2]; 48 h, replicate 1",41%
same,Population Tubulin-Different-Phenotype (%),"[2]; 48 h, replicate 1",75%
same,Total Cell Count,"[2]; 48 h, replicate 1",620
same,Population Apoptotic (%),"[2]; 48 h, replicate 2",100%
same,Population Fragmented Nuclei (%),"[2]; 48 h, replicate 2",43%
same,Population Healthy Nuclei (%),"[2]; 48 h, replicate 2",26%
same,Population Hoechst High Intensity Objects (%),"[2]; 48 h, replicate 2",56%
same,Population Membrane Permeable-Phenotype (%),"[2]; 48 h, replicate 2",100%
same,Population Mitochondria Different-Phenotype (%),"[2]; 48 h, replicate 2",91%
same,Population Mitotic Cells (%),"[2]; 48 h, replicate 2",0%
same,Population Normal (%),"[2]; 48 h, replicate 2",43%
same,Population Pyknosed Nuclei (%),"[2]; 48 h, replicate 2",30%
same,Population Tubulin-Different-Phenotype (%),"[2]; 48 h, replicate 2",91%
same,Total Cell Count,"[2]; 48 h, replicate 2",227
same,Growth Rate,[3]; [5],0
same,Growth Rate,[3]; [6],0
same,Growth Rate,[3]; [7],0
same,Growth Rate,[3]; [8],0
same,Population Apoptotic (%),"[4]; 12 h, replicate 1",33% and 53% and 60%
same,Population Fragmented Nuclei (%),"[4]; 12 h, replicate 1",33% and 37% and 26%
same,Population Healthy Nuclei (%),"[4]; 12 h, replicate 1",39% and 46% and 56%
same,Population Hoechst High Intensity Objects (%),"[4]; 12 h, replicate 1",69% and 59% and 37%
same,Population Mitochondria Different-Phenotype (%),"[4]; 12 h, replicate 1",11% and 6% and 5%
same,Population Mitotic Cells (%),"[4]; 12 h, replicate 1",66% and 46% and 39%
same,Population Normal (%),"[4]; 12 h, replicate 1",30% and 41% and 62%
same,Population Pyknosed Nuclei (%),"[4]; 12 h, replicate 1",27% and 16%
same,Population Fragmented Nuclei (%),"[4]; 12 h, replicate 2",44% and 57% and 61%
same,Population Healthy Nuclei (%),"[4]; 12 h, replicate 2",18% and 35% and 19%
same,Population Hoechst High Intensity Objects (%),"[4]; 12 h, replicate 2",50% and 51% and 70%
same,Population Normal (%),"[4]; 12 h, replicate 2",50% and 48% and 29%
same,Total Cell Count,"[4]; 12 h, replicate 2",206 and 112 and 242
same,Population Apoptotic (%),"[4]; 24 h, replicate 1",47% and 66% and 63%
same,Population Fragmented Nuclei (%),"[4]; 24 h, replicate 1",40% and 37% and 23%
same,Population Healthy Nuclei (%),"[4]; 24 h, replicate 1",32% and 38% and 58%
same,Population Hoechst High Intensity Objects (%),"[4]; 24 h, replicate 1",72% and 65% and 42%
same,Population Mitochondria Different-Phenotype (%),"[4]; 24 h, replicate 1",14% and 20% and 7%
same,Population Mitotic Cells (%),"[4]; 24 h, replicate 1",52% and 33% and 36%
same,Population Normal (%),"[4]; 24 h, replicate 1",27% and 34% and 57%
same,Population Pyknosed Nuclei (%),"[4]; 24 h, replicate 1",24% and 17%

# From ChEMBL document CHEMBL4689842, “EUbOPEN Chemogenomics Library wave 1” (2021)
